# Article PMC12217622 (Nature Communications, 2025)
# Legend:
# [1] = tested on: MtLYR8; assay: Radiolabelled LCO binding to membrane fractions, MtLYR8; set-up: species or system Medicago truncatula; conditions: 2 µM competitor
# Procedure, shortened: (§1)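 N. benthamiana leaves (~20 g) were homogenised at 4 °C in Tris pH 8.5, sucrose, EDTA, DTT, PVPP and protease inhibitors, then spun at 3000 x g and 45,000 x g. The pellet was resuspended in 25 mM Na cacodylate pH 6, 1 mM MgCl2, 1 mM CaCl2, 250 mM sucrose. 35S-LCO (enzymatic NodH sulfation) was bound for 1 h on ice, then filtered through glass fibre, washed and counted by scintillation. Three technical replicates.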
# [2] = tested on: TaLYR2A; assay: Radiolabelled LCO binding to membrane fractions, TaLYR2A; set-up: species or system Triticum aestivum; conditions: 2 µM competitor
# Procedure, shortened: as §1
# [3] = tested on: TaLYR2B; assay: Radiolabelled LCO binding to membrane fractions, TaLYR2B; set-up: species or system Triticum aestivum; conditions: 2 µM competitor
# Procedure, shortened: as §1
# [4] = tested on: TaLYR2D; assay: Radiolabelled LCO binding to membrane fractions, TaLYR2D; set-up: species or system Triticum aestivum; conditions: 2 µM competitor
# Procedure, shortened: as §1
# [5] = tested on: R. irregularis DAOM 197198; assay: Stimulation of AMF root-length colonization by LCO and CO4 treatments in wheat; assay type: in vivo, Triticum aestivum; conditions: 10^−7 M treatment
# Procedure, shortened: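 Fielder wheat carried a pZmUBI:BdLYR2-cmyc cassette or empty vector, two lines each. Surface-sterilised seeds were germinated 1 week at 4 °C and 3 days at 25 °C, then planted in attapulgite with 500 R. irregularis DAOM 197198 spores. Plants got 0.5x Long Ashton (7.5 µM NaH2PO4) with 10^-7 M LCO or CO4 or 0.05% acetonitrile at start, 2 and 4 weeks. Roots were stained at 5–6 wpi; colonization was normalised to untreated controls; Kruskal-Wallis test.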
Structure (SMILES),competition of LCO binding [1],competition of LCO binding [2],competition of LCO binding [3],competition of LCO binding [4],effect on AMF colonization ([5]; control wheat plants (empty vector)),effect on AMF colonization ([5]; transgenic wheat plants pUbi:BdLYR2)
CC(=O)N[C@H]1[C@H](O[C@H]2[C@H](O)[C@@H](NC(C)=O)[C@H](O[C@H]3[C@H](O)[C@@H](NC(C)=O)[C@H](O[C@H]4[C@H](O)[C@@H](NC(C)=O)C(O)O[C@@H]4CO)O[C@@H]3CO)O[C@@H]2CO)O[C@H](CO)[C@@H](O[C@@H]2O[C@H](CO)[C@@H](O[C@@H]3O[C@H](CO)[C@@H](O[C@@H]4O[C@H](CO)[C@@H](O[C@@H]5O[C@H](CO)[C@@H](O)[C@H](O)[C@H]5NC(C)=O)[C@H](O)[C@H]4NC(C)=O)[C@H](O)[C@H]3NC(C)=O)[C@H](O)[C@H]2NC(C)=O)[C@@H]1O (stereo partly shown) [CO8],complete competition,complete competition,complete competition,complete competition,,
CC(=O)N[C@H]1[C@H](O[C@H]2[C@H](O)[C@@H](NC(C)=O)C(O)O[C@@H]2CO)O[C@H](CO)[C@@H](O[C@@H]2O[C@H](CO)[C@@H](O[C@@H]3O[C@H](CO)[C@@H](O)[C@H](O)[C@H]3NC(C)=O)[C@H](O)[C@H]2NC(C)=O)[C@@H]1O (stereo partly shown) [CO4],complete competition,complete competition,complete competition,complete competition,increased AMF colonization,no further increase
